The record followed here is publication PMC2909360 (Molecular microbiology, 2010).

Experiment [1] addresses T1, purified human cathepsin H (Homo sapiens, UniProt P09668).
T1 sequence (P09668 98-335): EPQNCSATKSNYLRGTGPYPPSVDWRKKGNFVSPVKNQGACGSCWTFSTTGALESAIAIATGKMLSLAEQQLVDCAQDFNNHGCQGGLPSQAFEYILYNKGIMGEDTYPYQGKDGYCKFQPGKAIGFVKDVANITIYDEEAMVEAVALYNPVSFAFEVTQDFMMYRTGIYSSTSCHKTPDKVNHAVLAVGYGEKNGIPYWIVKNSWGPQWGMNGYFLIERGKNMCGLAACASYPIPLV
The experiment is described as follows: Inhibition of cathepsin H, fluorogenic substrate assay. Type of experiment: biochemical.

Experiment [2] deals with purified bovine cathepsin B (Bos taurus, UniProt P07688). As to the kind of experiment: Inhibition of cathepsin B, fluorogenic substrate assay. Type of experiment: biochemical. In a few lines: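 Pre-incubated 10 min at room temperature with increasing inhibitor concentrations, then Z-Leu-Arg-AMC added (0.25 mM final) at 30°C. Linear hydrolysis rate read for 20 min (ex 365/em 450 nm). Triplicates, mean ± SEM. IC50 from activity loss.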

Where two headings read alike, the source gives them in different places.

B1: sialoL2: salivary cystatin (cysteine protease inhibitor) from the tick Ixodes scapularis, recombinant from E. coli (protein)
chain: MELALRGGYRERSNQDDPEYLELAHYATSTWSAQQPGKTHFDTVVEVLKVETQTVAGTNYRLTLKVAESTCELTSTYNKDTCQANANAAQRTCTTVIYRNLQGEKSISSFECAAA
Turning to B1, in experiment [1] (listed as sialostatin L2), the “inhibition of cathepsin H (in words)” value is listed as “no detectable inhibition”. For the same molecule, the “inhibition of cathepsin B (in words)” value in experiment [2] is “no inhibition”.

B2: sialoL: salivary cystatin (cysteine protease inhibitor) from the tick Ixodes scapularis, recombinant from E. coli (protein)
chain: TGVFGGYSERANHQANPEFLNLAHYATSTWSAQQPGKTHFDTVAEVVKVETQVVAGTNYRLTLKVAESTCELTSTYNKDTCLPKADAAHRTCTTVVFENLQGDKSVSPFECEAA
Take B2: the “inhibition of cathepsin H (in words)” value in experiment [1] was “no inhibition”. Besides, the “inhibition of cathepsin B (in words)” value in experiment [2] was “no inhibition”.
